The results in this text go back to ChEMBL document CHEMBL1221207, “Expanding the promiscuity of a natural-product glycosyltransferase by directed evolution” (Nat Chem Biol, 2007).

Residue numbers refer to the chain shown, from its start.

For assay [1], the target named is T1, Oleandomycin glycosyltransferase (Streptomyces antibioticus) (UniProt Q53685).
T1 sequence (whole entry): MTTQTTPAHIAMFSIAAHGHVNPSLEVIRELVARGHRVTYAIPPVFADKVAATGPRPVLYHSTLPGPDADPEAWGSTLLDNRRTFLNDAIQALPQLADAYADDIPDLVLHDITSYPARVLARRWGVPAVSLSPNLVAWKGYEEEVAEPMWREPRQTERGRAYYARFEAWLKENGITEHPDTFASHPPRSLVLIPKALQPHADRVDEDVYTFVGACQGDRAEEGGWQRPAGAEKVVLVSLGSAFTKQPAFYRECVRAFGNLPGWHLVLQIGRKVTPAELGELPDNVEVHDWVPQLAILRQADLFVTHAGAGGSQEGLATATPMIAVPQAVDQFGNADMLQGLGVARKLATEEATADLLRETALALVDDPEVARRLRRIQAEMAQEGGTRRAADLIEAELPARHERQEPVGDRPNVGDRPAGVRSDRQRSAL
As to the kind of experiment: Activity of Streptomyces antibioticus wild-type OleD assessed as conversion rate of compound to produce glucoside 3 using NDP sugar UDP-glucose after 3 hrs by HPLC. Summed up: (§1)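 End-point donor-specificity assay with purified OleD enzyme. Percentage conversion was read after 3 h. Quenched reactions were run by reverse-phase C18 HPLC with a 10–90% CH3CN gradient in 0.1% formic acid/H2O over 20 min at 1 ml min–1, with detection at 254 nm. Products were identified by LC-MS, by comparison to standards where available, and by fluorescence.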

The test system of assay [2] is T2, Oleandomycin glycosyltransferase (Streptomyces antibioticus), Q53685 [P67T,S132F,A242V].
T2 sequence (whole entry): T1 sequence (whole entry) with P67T, S132F, A242V
As to the kind of experiment: Activity of Streptomyces antibioticus OleD P67T/S132F/A242V mutant assessed as conversion rate of compound to produce glucoside 3 using NDP sugar donor UDP-2-amino-glucose after 3 hrs by HPLC. An outline of the steps: as §1

Assay [3] relates to T3, Oleandomycin glycosyltransferase (Streptomyces antibioticus), Q53685 [P67T].
T3 sequence (whole entry): T1 sequence (whole entry) with P67T
Description: Activity of Streptomyces antibioticus OleD P67T mutant assessed as conversion rate of compound to produce glucoside 3 using NDP sugar donor UDP-xylose after 3 hrs by HPLC. An outline of the steps:
as §1

For `Cc1cc(=O)oc2cc(O)ccc12`, the figures for the Activity in assay [1], in assay [2] and in assay [3] were 13.9%, 24% and 2%, respectively.
